One experiment has as its system Leishmania infantum. The experiment can be described thus: Percentage of activity against Leishmania infantum at 12.5 uM Concentration; Toxic upon mouse primary peritoneal macrophages. In kind it is functional, organism-based.
Conditions: not given
The method, boiled down: (§1)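 Starch-stimulated mouse peritoneal macrophages, 30 000/well, infected after 24 h with spleen-derived L. infantum amastigotes (10:1) together with 2-fold drug dilutions (12.5–1.56 µM). Incubated 7 days at 37 °C, 5% CO2. Wright-stained slides scored microscopically as % reduction of total parasite load or of infected macrophages. Uninfected treated cultures judged microscopically for macrophage toxicity.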
As to `COc1ccc2nc3cc(Cl)ccc3c(NCCCCCCCCNc3c4ccc(Cl)cc4nc4ccc(OC)cc34)c2c1`, the Cytotoxicity result is “Toxic”.

With `COc1ccc2nc3cc(Cl)ccc3c(NCCCCCCCCCCNc3c4ccc(Cl)cc4nc4ccc(OC)cc34)c2c1`, the Cytotoxicity entry is “Toxic”.

The next experiment has as its system Trypanosoma brucei. Description: Percentage of activity against Trypanosoma brucei at 12.5 uM. The experiment is classed as functional.
Conditions: not given
The method, boiled down:
(§2)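 Bloodstream-form T. brucei in HMI-9 medium, 10 000 parasites/well, exposed to 12.5, 6.25, 3.13 and 1.56 µM drug for 4 days. Read-out is % inhibition of parasite multiplication. Macrophage toxicity judged on mouse primary peritoneal macrophages.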
Turning to `COc1ccc2nc3cc(Cl)ccc3c(NCCCCCCCCNc3c4ccc(Cl)cc4nc4ccc(OC)cc34)c2c1`, the “Inhibition of parasite multiplication” value was 100%.

Turning to `COc1ccc2nc3cc(Cl)ccc3c(NCCCCCCCCCCNc3c4ccc(Cl)cc4nc4ccc(OC)cc34)c2c1`, the “Inhibition of parasite multiplication” value was 100%.

The next experiment deals with Trypanosoma brucei. The experiment can be described thus: Percentage of activity against Trypanosoma brucei at 1.56 uM. The experiment is classed as functional.
Conditions: not given
The method, boiled down: as §2
For `COc1ccc2nc3cc(Cl)ccc3c(NCCCCCCCCNc3c4ccc(Cl)cc4nc4ccc(OC)cc34)c2c1`, the “Percent inhibition of parasite multiplication” value amounted to 100%.

`COc1ccc2nc3cc(Cl)ccc3c(NCCCCCCCCCCNc3c4ccc(Cl)cc4nc4ccc(OC)cc34)c2c1`: the “Percent inhibition of parasite multiplication” value is 100%.

In another experiment the test system is Trypanosoma cruzi. Description: Percentage of activity against Trypanosoma cruzi at 12.5 uM; Toxic upon mouse primary peritoneal macrophages. In kind it is functional, organism-based.
Conditions: not given
The method, boiled down: (§3)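 Mouse peritoneal macrophages, 30 000/well, infected after 24 h with about 100 000 T. cruzi trypomastigotes per well plus 2-fold drug dilutions (12.5–1.56 µM). Incubated 4 days at 37 °C, 5% CO2. Methanol-fixed, Giemsa-stained and scored microscopically as % reduction of total parasite load (free trypomastigotes plus intracellular amastigotes) versus untreated controls.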
On to `COc1ccc2nc3cc(Cl)ccc3c(NCCCCCCCCNc3c4ccc(Cl)cc4nc4ccc(OC)cc34)c2c1`, for which the Cytotoxicity result was “Toxic”.

For a further experiment, the system named is MRC5. The experiment can be described thus: Cytotoxicity on MRC-5 cells at 25 uM. The experiment is classed as functional. The settings on record: Homo sapiens. The method, boiled down: (§4)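 MRC-5 human diploid embryonic lung cells seeded at 5 000/well, washed after 24 h, then given 2-fold drug dilutions (25, 12.5, 6.25, 3.13 µM) in RPMI + 5% FCS, final DMSO below 0.5%. Incubated 7 days at 37 °C, 5% CO2. MTT colorimetric read-out, scored as % reduction of absorbance at 540 nm versus untreated controls.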
The compound `COc1ccc2nc3cc(Cl)ccc3c(NCCCCCCCCNc3c4ccc(Cl)cc4nc4ccc(OC)cc34)c2c1` displayed a cytotoxicity at 25 µM of 100%.

Regarding `COc1ccc2nc3cc(Cl)ccc3c(NCCCCCCCCCCNc3c4ccc(Cl)cc4nc4ccc(OC)cc34)c2c1`, the cytotoxicity at 25 µM worked out at 90%.

For the next experiment, the system named is Trypanosoma cruzi. The experiment can be described thus: Percentage of activity against Trypanosoma cruzi at 3.13 uM. The experiment is classed as functional.
Conditions: not given
A digest of the protocol: as §3
As for `COc1ccc2nc3cc(Cl)ccc3c(NCCCCCCCCNc3c4ccc(Cl)cc4nc4ccc(OC)cc34)c2c1`, the “Reduction of T. cruzi parasite load” value was found to be 90%.

In the case of `COc1ccc2nc3cc(Cl)ccc3c(NCCCCCCCCCCNc3c4ccc(Cl)cc4nc4ccc(OC)cc34)c2c1`, the “Reduction of T. cruzi parasite load” value was 40%.

The test system of another experiment is MRC5. The experiment can be described thus: Cytotoxicity on MRC-5 cells at 6.25 uM. In kind it is functional. The settings on record: Homo sapiens. The method, boiled down:
as §4
Turning to `COc1ccc2nc3cc(Cl)ccc3c(NCCCCCCCCNc3c4ccc(Cl)cc4nc4ccc(OC)cc34)c2c1`, the cytotoxicity at 6.25 µM worked out at 100%.

In the case of `COc1ccc2nc3cc(Cl)ccc3c(NCCCCCCCCCCNc3c4ccc(Cl)cc4nc4ccc(OC)cc34)c2c1`, the cytotoxicity at 6.25 µM was found to be 0%.

The next experiment deals with Leishmania infantum. The experiment can be described thus: Percentage of activity against Leishmania infantum at 3.13 uM. The experiment is classed as functional.
Conditions: not given
A digest of the protocol: as §1
For `COc1ccc2nc3cc(Cl)ccc3c(NCCCCCCCCNc3c4ccc(Cl)cc4nc4ccc(OC)cc34)c2c1`, the “Percent antileishmanial activity (reduction of parasite load)” value is listed as 90%.

For `COc1ccc2nc3cc(Cl)ccc3c(NCCCCCCCCCCNc3c4ccc(Cl)cc4nc4ccc(OC)cc34)c2c1`, the “Percent antileishmanial activity (reduction of parasite load)” value is 70%.

The test system of another experiment is Trypanosoma cruzi. Description: Percentage of activity against Trypanosoma cruzi at 6.25 uM Concentration.
Conditions: not given
The experiment is classed as functional. A digest of the protocol: as §3
Consider `COc1ccc2nc3cc(Cl)ccc3c(NCCCCCCCCNc3c4ccc(Cl)cc4nc4ccc(OC)cc34)c2c1`, for which the “Reduction of T. cruzi parasite load” value is 98%.

As to `COc1ccc2nc3cc(Cl)ccc3c(NCCCCCCCCCCNc3c4ccc(Cl)cc4nc4ccc(OC)cc34)c2c1`, the “Reduction of T. cruzi parasite load” value is given as 70%.

The next experiment concerns Trypanosoma brucei. Description: Percentage of activity against Trypanosoma brucei at 3.13 uM. In kind it is functional.
Conditions: not given
The method, boiled down:
as §2
On to `COc1ccc2nc3cc(Cl)ccc3c(NCCCCCCCCNc3c4ccc(Cl)cc4nc4ccc(OC)cc34)c2c1`, for which the Parasite growth inhibition is listed as 100%.

`COc1ccc2nc3cc(Cl)ccc3c(NCCCCCCCCCCNc3c4ccc(Cl)cc4nc4ccc(OC)cc34)c2c1` had a Parasite growth inhibition of 100%.

A further experiment has as its system Leishmania infantum. The experiment can be described thus: Percentage of activity against Leishmania infantum 6.25 uM. In kind it is functional.
Conditions: not given
The method, boiled down:
as §1
Turning to `COc1ccc2nc3cc(Cl)ccc3c(NCCCCCCCCNc3c4ccc(Cl)cc4nc4ccc(OC)cc34)c2c1`, the “Antileishmanial activity (% reduction of parasite load)” value is listed as 95%.

In the case of `COc1ccc2nc3cc(Cl)ccc3c(NCCCCCCCCCCNc3c4ccc(Cl)cc4nc4ccc(OC)cc34)c2c1`, the “Antileishmanial activity (% reduction of parasite load)” value is 90%.

A further experiment relates to Trypanosoma cruzi. Description: Percentage of activity against Trypanosoma cruzi at 12.5 uM. The experiment is classed as functional.
Conditions: not given
The method, boiled down:
as §3
Take `COc1ccc2nc3cc(Cl)ccc3c(NCCCCCCCCCCNc3c4ccc(Cl)cc4nc4ccc(OC)cc34)c2c1`: the “T. cruzi parasite load reduction” value is 99%.

Another experiment concerns Plasmodium falciparum. Description: In vitro sensitivity for Plasmodium falciparum FcB1R. In kind it is functional, organism-based.
Conditions: not given
A digest of the protocol:
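Asynchronous P. falciparum cultures in human erythrocytes (0.5% parasitemia, 1% haematocrit) exposed to serially diluted drug for 24 h at 37 °C. [3H]hypoxanthine (0.5 µCi/well) then added for a further 24 h. Uptake compared with drug-free controls on the same plate. IC50 taken from the concentration–response curve, averaged over independent experiments. DMSO ≤0.1%.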
The compound `COc1ccc2nc3cc(Cl)ccc3c(NCCCCCCCCNc3c4ccc(Cl)cc4nc4ccc(OC)cc34)c2c1` yielded an IC50 of 19 nM.

`COc1ccc2nc3cc(Cl)ccc3c(NCCCCCCCCCCNc3c4ccc(Cl)cc4nc4ccc(OC)cc34)c2c1` displayed an IC50 of 57 nM. Against the preceding compound, the IC50 is about 3-fold higher.

The next experiment concerns MRC5. The experiment can be described thus: Cytotoxicity on MRC-5 cells at 3.13 uM. The following applies: Homo sapiens. In kind it is functional. The method, boiled down:
as §4
As to `COc1ccc2nc3cc(Cl)ccc3c(NCCCCCCCCNc3c4ccc(Cl)cc4nc4ccc(OC)cc34)c2c1`, the cytotoxicity at 3.13 µM was 20%.

Consider `COc1ccc2nc3cc(Cl)ccc3c(NCCCCCCCCCCNc3c4ccc(Cl)cc4nc4ccc(OC)cc34)c2c1`, for which the cytotoxicity at 3.13 µM worked out at 0%.

A further experiment relates to Leishmania infantum. The experiment can be described thus: Percentage of activity against Leishmania infantum at 1.56 uM. The experiment is classed as functional.
Conditions: not given
The method, boiled down:
as §1
For the compound `COc1ccc2nc3cc(Cl)ccc3c(NCCCCCCCCNc3c4ccc(Cl)cc4nc4ccc(OC)cc34)c2c1`, the “Antileishmanial activity (% reduction of parasite load)” value is given as 70%.

With `COc1ccc2nc3cc(Cl)ccc3c(NCCCCCCCCCCNc3c4ccc(Cl)cc4nc4ccc(OC)cc34)c2c1`, the “Antileishmanial activity (% reduction of parasite load)” value is recorded as 20%.

Another experiment concerns Trypanosoma cruzi. Description: Percentage of activity against Trypanosoma cruzi at 1.56 uM. In kind it is functional.
Conditions: not given
A digest of the protocol: as §3
Take `COc1ccc2nc3cc(Cl)ccc3c(NCCCCCCCCNc3c4ccc(Cl)cc4nc4ccc(OC)cc34)c2c1`: the Parasite load reduction came out at 70%.

`COc1ccc2nc3cc(Cl)ccc3c(NCCCCCCCCCCNc3c4ccc(Cl)cc4nc4ccc(OC)cc34)c2c1` showed a Parasite load reduction of 0%.

The subject of the next experiment is Trypanosoma brucei. Description: Percentage of activity against Trypanosoma brucei at 6.25 uM.
Conditions: not given
In kind it is functional. A digest of the protocol:
as §2
`COc1ccc2nc3cc(Cl)ccc3c(NCCCCCCCCNc3c4ccc(Cl)cc4nc4ccc(OC)cc34)c2c1`: the “Inhibition of parasite multiplication” value amounted to 100%.

As for `COc1ccc2nc3cc(Cl)ccc3c(NCCCCCCCCCCNc3c4ccc(Cl)cc4nc4ccc(OC)cc34)c2c1`, the “Inhibition of parasite multiplication” value is 100%.

Another experiment concerns MRC5. Description: Cytotoxicity on MRC-5 cells at 12.5 uM. The following applies: Homo sapiens. In kind it is functional. The method, boiled down:
as §4
As to `COc1ccc2nc3cc(Cl)ccc3c(NCCCCCCCCNc3c4ccc(Cl)cc4nc4ccc(OC)cc34)c2c1`, the cytotoxicity at 12.5 µM came to 100%.

In turn, `COc1ccc2nc3cc(Cl)ccc3c(NCCCCCCCCCCNc3c4ccc(Cl)cc4nc4ccc(OC)cc34)c2c1` gave a cytotoxicity at 12.5 µM of 80%.

The term IC50 denotes the midpoint of a concentration-inhibition curve.
